# UHRF1 MBD2 ctr: human UHRF1 methylated DNA binding inhibitors. 0.75% of 370,000 active. UHRF1 binding to methylated oligo, TR-FRET. AID 687016. inhibition, % at 4.4 µM; in the data active means inhibition above about 21%;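 further: UHRF1 SRA domain binding a hemimethylated CpG hairpin DNA probe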
# MBD2 inh: inhibitors of human MBD2 binding to methylated oligonucleotide | inhibition, % at 4.4 µM | TR-FRET | 0.31% of 370,000 active | Q9UBB5; in the data active means inhibition above about 13%
# Target sequence (Q9UBB5 whole entry, looked up): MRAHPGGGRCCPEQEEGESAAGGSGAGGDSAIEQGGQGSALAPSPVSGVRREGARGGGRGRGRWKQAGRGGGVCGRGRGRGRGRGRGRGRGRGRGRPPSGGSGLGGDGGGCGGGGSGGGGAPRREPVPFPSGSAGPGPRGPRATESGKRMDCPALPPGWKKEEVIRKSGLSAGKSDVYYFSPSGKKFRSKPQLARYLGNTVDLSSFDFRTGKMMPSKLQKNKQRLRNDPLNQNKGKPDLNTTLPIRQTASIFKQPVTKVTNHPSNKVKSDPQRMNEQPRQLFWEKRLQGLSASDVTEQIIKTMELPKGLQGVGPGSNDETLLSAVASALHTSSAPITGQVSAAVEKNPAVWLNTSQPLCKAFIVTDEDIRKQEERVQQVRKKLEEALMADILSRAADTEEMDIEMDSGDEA
# ABHD5 PLIN5 PPI: inhibitors of human ABHD5-perilipin-5 interaction | inhibition, % at 4 µM | Q00G26+Q8WTS1 | 0.78% of 360,000 active | Split G. princeps luciferase complementation, luminescence, 4 h;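 active means inhibition above the mean inhibition across every tested compound plus 3 SD, cut at about 22% in these data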
# Rin1-Abl PPI inh: blocks binding of human Rin1 to Abl; P00519+Q13671; TR-FRET Rin1/Abl binding, biochemical; inhibition, % at 7.35 µM; 0.4% of 360,000 active; in the data active means inhibition above about 5%, passing the limit was not always enough
# Arr AP2 block: blocks beta-arrestin peptide binding to AP2 adaptin. FITC-arrestin peptide / GST-AP2 beads, flow cytometry; AP2 beta2 appendage carries R879A mutation. inhibition, % at 10 µM. 0.31% of 340,000 active;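 active means inhibition above a set limit, near 3 SD of compounds lacking own fluorescence, cut at about 54% in these data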
#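 System: GST-AP2 R879A glutathione beads | Also added: FITC-arrestin peptide, 50 nM | Times: 12 min plus 1 h, RT | Signal: Bead flow cytometry, FITC channel | Buffer or medium: PBS with 0.05% Tween 20 and 0.1% BSA | Read-out basis: Percent drop in bead-associated FITC signal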
# B2AR ag: agonists of human beta-2 adrenergic receptor inducing internalization. Am2.2-beta2AR cells, FAP receptor internalization, flow cytometry. 0.43% of 340,000 active. response, % (no concentration beside the values);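 active means response above a set limit, near 3 SD of response in nonfluorescent compounds, cut at about 42% in these data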
# A number is an active result; - = inactive; . = not tested or not shown. A selection: hits, their analogues and other compounds. The true share with any hit is near 2.5%.
SMILES,UHRF1 MBD2 ctr,MBD2 inh,ABHD5 PLIN5 PPI,Rin1-Abl PPI inh,Arr AP2 block,B2AR ag
COc1cc(C=C2CN(C)C(=O)C2=O)ccc1O,-,-,-,-,.,.
CC(C)OC(=O)c1cccnc1N1CCN(c2ccc(F)cc2)CC1,23,-,-,-,-,-
CCN(CC(=O)Nc1c(F)cccc1F)C(=O)CCN1C(=O)c2cccc([N+](=O)[O-])c2C1=O,-,-,-,-,-,-
O=C1C(=Cc2ccc(Br)o2)C(=O)c2ccccc21,.,.,-,8.7,-,-
CCCCN(C(=O)c1ccc(NC2CC2)c([N+](=O)[O-])c1)c1c(N)n(CCCC)c(=O)[nH]c1=O,-,-,-,-,-,-
COc1ccc(-c2cc(C(F)(F)F)nc(S(=O)(=O)CCCC(=O)Nc3cccc(O)c3)n2)cc1OC,-,-,23,-,.,.
Cn1ccc(/C=N/N=C2/NC(=O)CS2)n1,37,-,-,-,-,-
CCOC(=O)C1CCCN(c2c(C(=O)c3ccccc3)cnc3ccccc23)C1 (centres undefined),38.0,-,-,-,-,-
COC(=O)C1CN(C2CC2)CCS(=O)(=O)N1Cc1cn(Cc2ccc(Cl)cc2)nn1 (centres undefined),-,-,.,.,.,.
CC(C)CC(=O)Nc1cccc(C(C)O)c1 (centres undefined),21,-,.,.,.,.
COc1ccc(CN(CCN2CCOCC2)C(=O)c2cc(F)ccc2F)cc1OC,-,-,.,.,.,.
O=C(NNC(=O)c1cccc(-n2cccc2)c1)c1ccccc1,-,-,-,-,-,-
CN1CCN(c2nc(-c3ccc(C(C)(C)C)cc3)nc3ccccc23)CC1,22,-,-,-,-,-
COc1ccc(C2SCC(=O)N2c2ccccc2)cc1 (centres undefined),22.4,-,-,-,-,-
O=C(NCCc1ccc(C(F)(F)F)cc1)C1CCC(=O)N(CCc2cccc(F)c2)C1 (centres undefined),-,-,-,-,-,-
CC(Cc1c[nH]c2ccccc12)C(=O)O (centres undefined),23,-,-,-,-,-
O=C(NCCSc1c[nH]c2ccccc12)C1CC1,45.3,-,-,-,-,-
O=C(CSc1nnc(-c2ccccc2)n1-c1ccc(Cl)cc1)NN=Cc1c[nH]c2ccccc12,-,-,.,.,.,.
Cc1ccc2nc(-c3ccc(F)cc3)c(CC3CCCCC3)n2c1,21.2,-,-,.,.,.
Cc1ccc(-n2c(SCC(=O)Nc3ccc4c(c3)OCCO4)nnc2-c2cnccn2)cc1,-,-,.,.,.,.
Cc1cccc(C(=O)Nc2c(-c3ccc(C(F)(F)F)cc3)nc3ncccn23)c1,-,-,.,.,.,.
O=C1Cc2ccccc2C(=O)N1c1ccc(F)cc1Cl,36.6,-,-,-,-,-
COC(=O)C1CSC(C)(C)C(=O)N1 (centres undefined),-,-,-,-,-,-
O=C1CC(c2ccccc2)CC(O)=C1C=NC1CCCCC1 (centres undefined),-,-,-,-,-,-
COc1cc(NC(=O)c2cc(C)on2)c(OC)cc1Cl,-,-,.,.,.,.
SMILES,UHRF1 MBD2 ctr,MBD2 inh,ABHD5 PLIN5 PPI,Rin1-Abl PPI inh,Arr AP2 block,B2AR ag
CCOC(=O)c1cccc(NC(=O)CN(C)S(=O)(=O)c2ccc(Cl)s2)c1,-,-,.,.,.,.
Cc1ccccc1N1C(=O)CC(c2c[nH]c3ccccc23)C1=O (centres undefined),-,-,-,-,-,-
C=C(C(=O)c1ccccc1)C(C)C(=C)C(=O)c1ccccc1,-,-,22,-,.,-
C[C@@]12C(=O)N(CC3CC3)CC(=O)N1[C@H](C1CC1)[C@@H]1C(=O)N(c3ccccc3)C(=O)[C@@H]12,39,-,-,-,-,-
CCc1sc(C(=O)NCc2ccco2)cc1Br,26,-,-,-,-,-
O=C(NCc1cc(Cl)cc(Cl)c1)c1ccc2nc(COCCO)[nH]c2c1,21,-,-,-,.,.
C#CCOCCOCCOCCNc1nc(N2CCN(C(=O)CCCCCCCCCCNC(=O)[C@H]([C@@H](C)CC)n3cc(CCCCN=C(N)N)nn3)CC2)nc(N2CCN(C(=O)CCCCCCCCCCNC(=O)[C@H](CO)n3cc(CCCCCN)nn3)CC2)n1,.,.,47,-,-,52
Cc1ccc(COC(=O)c2cccc(S(=O)(=O)N3CCCCC3)c2)cc1,-,-,-,-,-,-
COCCOC(=O)C1=C(C)NC(=O)NC1c1cn(-c2ccccc2)nc1-c1cccs1 (centres undefined),-,-,-,-,-,-
Cc1ccc(-c2nc3ccc(C)cn3c2Cc2ccccc2C(F)(F)F)cc1,-,-,-,-,.,.
O=C(c1ccoc1)N1CCN(c2cc(-c3ccco3)nc3cc(-c4ccco4)nn23)CC1,-,-,.,.,.,.
CC(=O)c1c(C)[nH]c(C(=O)COC(=O)COc2ccccc2F)c1C,-,-,-,-,-,-
Cc1ccc(S(=O)(=O)N2C[C@]3(O)C[C@@H]4C(=O)N(c5ccccc5)C(=O)[C@@H]4C[C@]3(OC(=O)NCc3ccccc3)C2)cc1,23,-,-,-,.,.
CCC[C@H]1[C@@H](OC(=O)N2CCN(c3ccccc3)CC2)CC[C@@]23CCCN2C(=O)CCC[C@@H]13,-,-,.,.,.,.
Cc1nnc(SCC(=O)NC(=O)NCc2ccco2)s1,30,-,-,-,-,-
COc1ccc(CC(NC(C)=O)C(=O)NC2CCN(S(=O)(=O)c3ccc(NC(C)=O)cc3)CC2)cc1 (centres undefined),-,-,-,-,-,-
C[C@@H]1CN([C@@H](C)CO)C(=O)CCCn2cc(nn2)CO[C@H]1CN(C)C(=O)c1ccc(N2CCN(C)CC2)cc1,-,-,.,.,.,.
COC(=O)[C@H](C(C)C)N(Cc1cn(Cc2ccc(C)cc2)nn1)S(=O)(=O)c1ccc(F)cc1Br,-,-,.,.,.,.
COP(=O)(O)C(C)NC(=O)OCc1ccccc1 (centres undefined),-,-,.,.,.,.
COCCOC(=O)N(C)C[C@@H]1OCCCC[C@H](C)Oc2ccc(NC(=O)Nc3ccccc3)cc2C(=O)N([C@@H](C)CO)C[C@H]1C,-,-,.,.,.,.
COc1ccc(CCN2C(=O)COc3ccccc3C2C(=O)NCc2ccccc2)cc1OC (centres undefined),23.0,-,-,.,.,.
O=C1NN(c2ccccc2)C(=O)/C1=C/c1ccc(-c2ccc(Cl)c(C(=O)O)c2)o1,23,-,-,-,-,-
CC(C)Cc1nc2oc3c(NCC4CCCO4)ncnc3c2c2c1CCC2 (centres undefined),-,-,-,-,-,-
COc1ccccc1NC(=S)NNC(=O)c1ccncc1,23,-,-,-,-,-
COC(=O)[C@]1(C)CN(C(=O)OC(C)(C)C)C2=C1C(=O)C[C@@](C)(C(=O)OC(C)(C)C)C2,-,-,.,.,.,.
c1ccc(Nc2ccccn2)cc1,-,-,-,-,-,-
O=C(/C=C/c1ccccc1)CCN1CCCCC1,-,-,23,-,-,44

# Screens as filed in PubChem.
